# According to ChEMBL document CHEMBL1137359, “Potent and orally bioavailable 8-bicyclo[2.2.2]octylxanthines as adenosine A1 receptor antagonists” (J Med Chem, 2006):
# Columns and labels:
# [1] = Clearance in Sprague-Dawley rat at 2 mg, po; format: ADME, organism-based; details: in vivo
# Method in brief: (§1)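 Pharmacokinetics after one oral dose in male Sprague-Dawley rats (1 mg/kg, or 2 mg dose), beagle dogs and cynomolgus monkeys (1 mg/kg). Bioavailability, half-life, clearance and volume of distribution reported as mean ± variation.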
# Adenosine receptor A2a [2] = biological target: Adenosine receptor A2a (Homo sapiens, UniProt P29274); assay: Displacement of [125I]ZM-241385 from human adenosine A2A receptor expressed in HEK cells; format: cell-based, HEK293
# Sequence of Adenosine receptor A2a (Homo sapiens, UniProt P29274) (P29274 whole entry): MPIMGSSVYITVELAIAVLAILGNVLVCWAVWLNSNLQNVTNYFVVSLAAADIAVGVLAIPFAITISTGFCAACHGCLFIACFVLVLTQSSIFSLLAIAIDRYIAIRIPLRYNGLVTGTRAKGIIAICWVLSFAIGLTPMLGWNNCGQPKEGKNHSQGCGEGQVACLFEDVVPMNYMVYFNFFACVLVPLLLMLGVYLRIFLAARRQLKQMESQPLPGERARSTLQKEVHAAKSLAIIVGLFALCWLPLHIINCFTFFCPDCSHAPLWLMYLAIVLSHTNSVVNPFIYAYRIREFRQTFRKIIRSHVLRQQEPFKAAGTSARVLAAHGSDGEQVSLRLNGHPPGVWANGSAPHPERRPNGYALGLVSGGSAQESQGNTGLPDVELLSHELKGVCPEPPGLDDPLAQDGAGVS
# Method in brief: (§2)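 Membranes from stably transfected CHO-K1 (hA1) or HEK (hA2A, hA2B, hA3) cells, 2 h at room temperature in 50 mM HEPES pH 7.4, 1 mM EDTA, 5 mM MgCl2, 1 U/mL adenosine deaminase. 5% DMSO final except hA3. Full curves 10^-11–10^-5 M, seven concentrations, four determinations each. Filtration, γ-counting, Ki derived.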
# [3] = biological target: Adenosine receptors; A1 & A2a (Homo sapiens) (UniProt P30542+P29274); assay: Selectivity for human adenosine A1 receptor over human adenosine A2A receptor; format: protein assay
# Adenosine receptor A1 [4] = biological target: T1, Adenosine receptor A1 (Rattus norvegicus, UniProt P25099); assay: Displacement of [3H]CPX from rat brain cortex adenosine A1 receptor
# T1 sequence (P25099 whole entry): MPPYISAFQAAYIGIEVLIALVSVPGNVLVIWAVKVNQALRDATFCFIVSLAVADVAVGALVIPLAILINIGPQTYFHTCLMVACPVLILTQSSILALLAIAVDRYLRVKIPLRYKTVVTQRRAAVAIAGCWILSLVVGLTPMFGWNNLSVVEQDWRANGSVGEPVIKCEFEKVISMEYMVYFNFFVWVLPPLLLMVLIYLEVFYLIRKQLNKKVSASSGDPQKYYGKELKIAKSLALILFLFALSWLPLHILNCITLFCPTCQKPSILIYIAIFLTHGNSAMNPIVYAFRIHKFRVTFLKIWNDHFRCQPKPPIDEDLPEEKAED
# Method in brief: (§3)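 Crude membranes (10-20 µg protein) from rat brain cortex (A1, 2 nM 3H-CPX) or striatum (A2A, 0.5-1.2 nM 3H-ZM241385) incubated 90 min at room temperature in 50 mM Tris-HCl pH 7.4 with 2 U/mL adenosine deaminase. Stopped with ice-cold buffer, then vacuum filtration and scintillation counting. Ki from concentration-response displacement.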
# [5] = Solubility in 5% dextrose in water; format: physicochemical
# Method in brief: (§4)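 Solubility of each compound measured in sterile water for injection, 0.9% saline, 5% dextrose in water, ethanol and octanol; values in mg/mL from duplicate determinations per solvent, individual values varying <5%.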
# [6] = biological target: T2, Adenosine receptor A3 (Homo sapiens) (UniProt P0DMS8); assay: Displacement of [125I]ABA from human adenosine A3 receptor expressed in HEK cells relative to control; format: cell-based; set-up: concentration or dose not given beside the values; details: HEK293
# T2 sequence (whole entry): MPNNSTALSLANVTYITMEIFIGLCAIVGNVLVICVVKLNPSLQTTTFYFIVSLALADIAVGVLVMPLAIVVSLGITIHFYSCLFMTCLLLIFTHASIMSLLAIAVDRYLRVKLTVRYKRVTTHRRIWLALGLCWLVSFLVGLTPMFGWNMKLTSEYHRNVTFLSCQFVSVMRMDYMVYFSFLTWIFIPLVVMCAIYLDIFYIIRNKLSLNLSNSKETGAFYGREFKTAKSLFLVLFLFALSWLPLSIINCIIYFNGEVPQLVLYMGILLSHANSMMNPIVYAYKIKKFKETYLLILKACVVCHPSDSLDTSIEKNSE
# Method in brief: (§5)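 Single-point screen at 1 µM antagonist, run in duplicate, on transfected-cell membranes: CHO-K1 (hA1), HEK (hA2A, hA2B, hA3). 2 h at room temperature in 50 mM HEPES pH 7.4, 1 mM EDTA, 5 mM MgCl2, 1 U/mL adenosine deaminase; 5% DMSO except hA3. Nonspecific binding with 50 µM XAC, or 10 µM BW-1433 for hA3. Result is % radioligand bound relative to control.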
# [7] = Solubility in octanol; format: physicochemical; method in brief: as §4
# [8] = Half life in Sprague-Dawley rat at 2 mg, po; format: ADME, organism-based; details: in vivo; method in brief: as §1
# Adenosine receptor A1 [9] = biological target: T3, Adenosine receptor A1 (Homo sapiens, UniProt P30542); assay: Displacement of [125I]ABA from human adenosine A1 receptor expressed in CHOK1 cells; format: cell-based, CHO-K1; method in brief: as §2
# T3 sequence (P30542 whole entry): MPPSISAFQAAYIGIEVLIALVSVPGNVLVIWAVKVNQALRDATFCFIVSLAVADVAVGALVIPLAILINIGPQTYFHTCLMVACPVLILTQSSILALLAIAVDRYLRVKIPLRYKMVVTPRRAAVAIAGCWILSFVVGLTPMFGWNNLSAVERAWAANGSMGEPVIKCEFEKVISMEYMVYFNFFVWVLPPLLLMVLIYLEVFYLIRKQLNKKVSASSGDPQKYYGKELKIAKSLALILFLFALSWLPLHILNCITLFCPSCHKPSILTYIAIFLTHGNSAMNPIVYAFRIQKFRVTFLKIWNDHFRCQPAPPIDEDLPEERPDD
# [10] = Oral bioavailability in Sprague-Dawley rat at 2 mg, po; format: ADME, organism-based; details: in vivo; method in brief: as §1
# [11] = biological target: T4, Adenosine receptor A2b (Homo sapiens) (UniProt P29275); assay: Displacement of [125I]3-(4-aminobenzyl)-8-phenyloxyacetate-1-propyl-xanthine from human adenosine A2B receptor expressed in HEK cells relative to control; format: cell-based; set-up: concentration or dose not given beside the values; details: HEK293; method in brief: as §5
# T4 sequence (whole entry): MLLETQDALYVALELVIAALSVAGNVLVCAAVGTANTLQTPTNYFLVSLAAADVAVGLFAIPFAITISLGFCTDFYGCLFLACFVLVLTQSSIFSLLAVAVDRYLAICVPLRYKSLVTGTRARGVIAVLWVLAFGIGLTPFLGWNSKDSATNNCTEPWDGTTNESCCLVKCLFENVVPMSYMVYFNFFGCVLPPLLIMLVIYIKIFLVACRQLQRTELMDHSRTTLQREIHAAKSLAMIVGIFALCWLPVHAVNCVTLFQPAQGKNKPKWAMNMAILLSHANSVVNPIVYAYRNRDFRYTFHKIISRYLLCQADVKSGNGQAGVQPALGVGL
# Rattus norvegicus [12] = assay: Volume of distribution in Sprague-Dawley rat at 2 mg, po; format: ADME, organism-based; details: in vivo; method in brief: as §1
# [13] = Aqueous solubility of the compound; format: physicochemical; details: water; method in brief: as §4
# [14] = Solubility in ethanol; format: physicochemical; method in brief: as §4
# [15] = Solubility in 0.9% saline; format: physicochemical; method in brief: as §4
# [16] = Clearance in Sprague-Dawley rat at 1 mg/kg, po; format: ADME, organism-based; set-up: dose 1 mg/kg, route oral; details: in vivo; method in brief: as §1
# [17] = Oral bioavailability in Sprague-Dawley rat at 1 mg/kg, po; format: ADME, organism-based; details: in vivo; method in brief: as §1
# Adenosine receptor A2a [18] = biological target: Adenosine receptor A2a (Rattus norvegicus, UniProt P30543); assay: Displacement of [3H]ZM-241385 from rat brain striatum adenosine A2A receptor; method in brief: as §3
# Sequence of Adenosine receptor A2a (Rattus norvegicus, UniProt P30543) (P30543 whole entry): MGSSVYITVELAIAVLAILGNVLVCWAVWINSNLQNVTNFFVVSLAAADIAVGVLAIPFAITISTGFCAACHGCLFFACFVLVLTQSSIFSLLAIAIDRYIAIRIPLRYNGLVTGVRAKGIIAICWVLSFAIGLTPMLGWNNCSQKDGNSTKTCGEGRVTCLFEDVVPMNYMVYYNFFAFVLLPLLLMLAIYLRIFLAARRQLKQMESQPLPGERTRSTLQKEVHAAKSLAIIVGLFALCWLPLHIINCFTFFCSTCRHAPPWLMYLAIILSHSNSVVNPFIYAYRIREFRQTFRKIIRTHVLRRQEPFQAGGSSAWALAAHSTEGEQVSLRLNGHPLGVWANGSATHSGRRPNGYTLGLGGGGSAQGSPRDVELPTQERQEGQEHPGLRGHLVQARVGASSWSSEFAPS
# Rattus norvegicus [19] = assay: Diuretic effect in orally dosed rat; format: ADME, organism-based; details: Urine, po
# Method in brief: (§6)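 Male Sprague-Dawley rats in metabolic cages dosed by gavage in 0.5% CMC suspension, 0.001-3 mg/kg (n=3-5 per group; vehicle n=3). Urine collected 4 h, volume measured gravimetrically, Na and K by flame photometry. Urine flow and UNaV expressed per hour, averaged over 4 h.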
# [20] = Oral bioavailability in cynomolgus monkey at 1 mg/kg, po; format: ADME, organism-based, Macaca fascicularis; details: in vivo; method in brief: as §1
# [21] = Clearance in cynomolgus monkey at 1 mg/kg, po; format: ADME, organism-based, Macaca fascicularis; set-up: dose 1 mg/kg, route oral; details: in vivo; method in brief: as §1
# Cynomolgus monkey = assay: Volume of distribution in cynomolgus monkey at 1 mg/kg, po; format: ADME, organism-based, Macaca fascicularis; set-up: dose 1 mg/kg, route oral; details: in vivo; method in brief: as §1
# Rattus norvegicus [22] = species: Rattus norvegicus; assay: Reversal of CPA inhibition of isoproterenol-stimulated rat atria; format: functional, organism-based; details: Cardiac atrium
# Method in brief: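 Isolated rat atria in Krebs buffer at 37 °C gassed with 95% O2/5% CO2, pH 7.4, stimulated with 30 nM isoproterenol. EC50 taken at 50% restoration, 5 atria per dose group.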
# [23] = Clearance in Beagle dog at 1 mg/kg, po; format: ADME, organism-based, Canis lupus familiaris; set-up: dose 1 mg/kg, route oral; details: in vivo; method in brief: as §1
# [24] = Half life in Beagle dog at 1 mg/kg, po; format: ADME, organism-based, Canis lupus familiaris; set-up: dose 1 mg/kg, route oral; details: in vivo; method in brief: as §1
# Adenosine receptor A2b = biological target: T5, Adenosine receptor A2b (Homo sapiens, UniProt P29275); assay: Displacement of [125I]3-(4-aminobenzyl)-8-phenyloxyacetate-1-propyl-xanthine from human adenosine A2B receptor expressed in HEK cells; format: cell-based, HEK293; method in brief: as §2
# T5 sequence (P29275 whole entry): T4 sequence (whole entry)
# Canis familiaris = assay: Volume of distribution in Beagle dog at 1 mg/kg, po; format: ADME, organism-based, Canis lupus familiaris; set-up: dose 1 mg/kg, route oral; details: in vivo; method in brief: as §1
# Rattus norvegicus [25] = assay: Volume of distribution in Sprague-Dawley rat at 1 mg/kg, po; format: ADME, organism-based; set-up: dose 1 mg/kg, route oral; details: in vivo; method in brief: as §1
# Adenosine receptor A3 = biological target: T6, Adenosine receptor A3 (Homo sapiens, UniProt P0DMS8); assay: Displacement of [125I]ABA from human adenosine A3 receptor expressed in HEK cells; format: cell-based, HEK293
# T6 sequence (P0DMS8 whole entry): T2 sequence (whole entry)
# Method in brief: as §2, with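 “hA3. Radioligands: 0.3 nM (hA1) or 0.6 nM (hA3) 125I-ABA, 0.7 nM 125I-ZM241385, 0.5 nM A2B ligand.” for “hA3.”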
# [26] = Half life in Sprague-Dawley rat at 1 mg/kg, po; format: ADME, organism-based; set-up: dose 1 mg/kg, route oral; details: in vivo; method in brief: as §1
# [27] = Half life in cynomolgus monkey at 1 mg/kg, po; format: ADME, organism-based, Macaca fascicularis; set-up: dose 1 mg/kg, route oral; details: in vivo; method in brief: as §1
# [28] = Oral bioavailability in Beagle dog at 1 mg/kg, po; format: ADME, organism-based, Canis lupus familiaris; details: in vivo; method in brief: as §1
# Rattus norvegicus [29] = assay: Natriuretic effect in orally dosed rat; format: ADME, organism-based; details: po; method in brief: as §6
# [30] = biological target: Adenosine receptor A2a (Rattus norvegicus) (UniProt P30543); assay: Displacement of [3H]ZM241385 from rat brain striatum adenosine A2A receptor relative to control
# Sequence of Adenosine receptor A2a (Rattus norvegicus) (P30543 whole entry): as above
Ki (Adenosine receptor A2a [2]) [nM],Ki (Adenosine receptor A1 [4]) [nM],solubility [5] [mg/mL],Activity [6] [%],Ki (Adenosine receptor A1 [9]) [nM],solubility [13] [mg/mL],solubility [15] [mg/mL],CL/F [16] [mL/min/kg],bioavailability [17] [%],Ki (Adenosine receptor A2b) [nM],half-life [26] [h],SMILES,further results
1070,7.8,63,100,33,18.1,29.8,–,–,–,–,CCCn1c(=O)c2nc([C@]34CC[C@](C(=O)O)(CC3)CC4)[nH]c2n(CCC)c1=O,CL/F [1]: 2.26 mL/min/kg; Ratio Ki [3]: 32; solubility [7]: 60 mg/mL; half-life [8]: 2.14 h; bioavailability [10]: 97%; Activity [11]: 48%; Vdss (Rattus norvegicus [12]): 0.57 L/kg; solubility [14]: 51 mg/mL
6410,1.3,12.4,–,–,24.4,25.4,1.56,99,90,3.14,CCCn1c(=O)c2[nH]c([C@]34CC[C@](CCC(=O)O)(CC3)CC4)nc2n(CCC)c1=O,Ki (Adenosine receptor A2a [18]): 2440 nM; ED50 (Rattus norvegicus [19]): 0.015 mg/kg; bioavailability [20]: 94%; CL/F [21]: 5.82 mL/min/kg; Vdss (Cynomolgus monkey): 4.25 L/kg; EC50 (Rattus norvegicus [22]): 16.1 nM; Kb (Rattus norvegicus [22]; read-out: pA2 (converted)): 0.158 nM; CL/F [23]: 11.8 mL/min/kg; half-life [24]: 6.4 h; Vdss (Canis familiaris): 2.64 L/kg; Vdss (Rattus norvegicus [25]): 0.32 L/kg; Ki (Adenosine receptor A3): > 10000 nM; half-life [27]: 11.1 h; bioavailability [28]: 78%; ED50 (Rattus norvegicus [29]): 0.015 mg/kg
–,4,–,26,29,0.5,–,7.1,48,127,2.04,CCCn1c(=O)c2nc([C@]34CC[C@](CCCC(=O)O)(CC3)CC4)[nH]c2n(CCC)c1=O,Activity [30]: 50%
